Laboratory results as given in ChEMBL document CHEMBL1145945, “Synthesis and biological evaluation of iodinated and fluorinated 9-(2-hydroxypropyl) and 9-(2-hydroxyethoxy)methyl purine nucleoside analogues” (J Med Chem, 2003).

System: MOLT-4
Experiment: Inhibitory concentration required to inhibit human T-lymphocyte (Molt4/C8) cell line by 50%
Format: functional, cell-based
Conditions: not given
CC(=O)OC(C)Cn1cnc2c(Cl)nc(I)nc21 (stereo not drawn) showed an IC50 of 12.3 µM.
In the case of CC(O)Cn1cnc2c(Cl)nc(I)nc21 (stereo not drawn), the IC50 is reported as > 500 µM.
OCCOCn1cnc2c(S)nc(F)nc21 gave an IC50 of 164 µM.
With CC(=O)OC(C)Cn1cnc2c(S)nc(F)nc21 (stereo not drawn) the IC50 was > 500 µM.
Compound CC(=O)OC(C)Cn1cnc2c(N)nc(I)nc21 (stereo not drawn) has an IC50 of 436 µM.
For CC(O)Cn1cnc2c(N)nc(I)nc21 (stereo not drawn), the IC50 was > 500 µM.
With Nc1nc(I)nc2c1ncn2COCCO the IC50 was > 500 µM.
For CC(=O)OC(C)Cn1cnc2c(Cl)nc(N)nc21 (stereo not drawn), the IC50 was > 500 µM.

System: HeLa
Experiment: Inhibitory concentration required to inhibit cervical carcinoma (HeLa) cells by 50%
Format: functional, cell-based
Conditions: Homo sapiens
Procedure, shortened: (§1)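 Monolayer cells in D-MEM or RPMI 1640 with 10% FBS, 37 °C, 5% CO2, seeded at 3 × 10⁴/mL. MTT read-out at 570 nm as % growth. IC50 by manual graphical fitting; mean ± SD, four parallel samples, three experiments.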
Work on CC(=O)OC(C)Cn1cnc2c(Cl)nc(I)nc21 (stereo not drawn) yielded an IC50 of 5.13 µM.
With CC(O)Cn1cnc2c(Cl)nc(I)nc21 (stereo not drawn) the IC50 was > 500 µM.
In the case of OCCOCn1cnc2c(S)nc(F)nc21, the IC50 is reported as > 500 µM.
For CC(=O)OC(C)Cn1cnc2c(S)nc(F)nc21 (stereo not drawn), the IC50 was > 500 µM.
For CC(=O)OC(C)Cn1cnc2c(N)nc(I)nc21 (stereo not drawn), the IC50 was > 500 µM.
In the case of CC(O)Cn1cnc2c(N)nc(I)nc21 (stereo not drawn), the IC50 is reported as > 500 µM.
In the case of Nc1nc(I)nc2c1ncn2COCCO, the IC50 is reported as > 500 µM.
With CC(=O)OC(C)Cn1cnc2c(Cl)nc(N)nc21 (stereo not drawn) the IC50 was > 500 µM.

System: HBL
Experiment: Inhibitory concentration required to inhibit melanoma (HBL) cells by 50%
Format: functional, cell-based
Conditions: Homo sapiens
Procedure, shortened: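 Monolayer culture in D-MEM or RPMI 1640 plus 10% FBS, 37 °C, 5% CO2. MTT assay at 570 nm, expressed as % growth. IC50 graphically fitted by hand; four parallel samples, three experiments.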
In the case of CC(=O)OC(C)Cn1cnc2c(Cl)nc(I)nc21 (stereo not drawn), the IC50 is reported as 5.25 µM.
For CC(O)Cn1cnc2c(Cl)nc(I)nc21 (stereo not drawn), the IC50 was > 500 µM.
For OCCOCn1cnc2c(S)nc(F)nc21, the IC50 was > 500 µM.
With CC(=O)OC(C)Cn1cnc2c(S)nc(F)nc21 (stereo not drawn) the IC50 was > 500 µM.
In the case of CC(=O)OC(C)Cn1cnc2c(N)nc(I)nc21 (stereo not drawn), the IC50 is reported as > 500 µM.
In the case of CC(O)Cn1cnc2c(N)nc(I)nc21 (stereo not drawn), the IC50 is reported as > 500 µM.
With Nc1nc(I)nc2c1ncn2COCCO the IC50 was > 500 µM.
In the case of CC(=O)OC(C)Cn1cnc2c(Cl)nc(N)nc21 (stereo not drawn), the IC50 is reported as > 500 µM.

System: CCRF-CEM
Experiment: Inhibitory concentration required to inhibit human T-lymphocyte (CEM) cell line by 50%
Format: functional, cell-based
Conditions: not given
Compound CC(=O)OC(C)Cn1cnc2c(Cl)nc(I)nc21 (stereo not drawn) has an IC50 of 15.9 µM.
In the case of CC(O)Cn1cnc2c(Cl)nc(I)nc21 (stereo not drawn), the IC50 is reported as > 500 µM.
For OCCOCn1cnc2c(S)nc(F)nc21, the IC50 was 117 µM.
For CC(=O)OC(C)Cn1cnc2c(S)nc(F)nc21 (stereo not drawn), the IC50 was > 500 µM.
Compound CC(=O)OC(C)Cn1cnc2c(N)nc(I)nc21 (stereo not drawn) has an IC50 of 381 µM.
For CC(O)Cn1cnc2c(N)nc(I)nc21 (stereo not drawn), the IC50 was 465 µM.
In the case of Nc1nc(I)nc2c1ncn2COCCO, the IC50 is reported as > 500 µM.
For CC(=O)OC(C)Cn1cnc2c(Cl)nc(N)nc21 (stereo not drawn), the IC50 was > 500 µM.

System: HT-29
Experiment: Inhibitory concentration required to inhibit human colon carcinoma (HT-29) cells by 50%
Format: functional, cell-based
Conditions: not given
Procedure, shortened: as §1
CC(=O)OC(C)Cn1cnc2c(Cl)nc(I)nc21 (stereo not drawn) gave an IC50 of 6.42 µM.
In the case of CC(O)Cn1cnc2c(Cl)nc(I)nc21 (stereo not drawn), the IC50 is reported as > 500 µM.
For OCCOCn1cnc2c(S)nc(F)nc21, the IC50 was > 500 µM.
For CC(=O)OC(C)Cn1cnc2c(S)nc(F)nc21 (stereo not drawn), the IC50 was > 500 µM.
For CC(=O)OC(C)Cn1cnc2c(N)nc(I)nc21 (stereo not drawn), the IC50 was > 500 µM.
For CC(O)Cn1cnc2c(N)nc(I)nc21 (stereo not drawn), the IC50 was > 500 µM.
For Nc1nc(I)nc2c1ncn2COCCO, the IC50 was > 500 µM.
In the case of CC(=O)OC(C)Cn1cnc2c(Cl)nc(N)nc21 (stereo not drawn), the IC50 is reported as > 500 µM.

System: L1210
Experiment: Inhibitory concentration required to inhibit murine leukemia (L1210) cell line by 50%
Format: functional, cell-based
Conditions: Mus musculus
CC(=O)OC(C)Cn1cnc2c(Cl)nc(I)nc21 (stereo not drawn) showed an IC50 of 13 µM.
In the case of CC(O)Cn1cnc2c(Cl)nc(I)nc21 (stereo not drawn), the IC50 is reported as > 500 µM.
Work on OCCOCn1cnc2c(S)nc(F)nc21 yielded an IC50 of 170 µM.
With CC(=O)OC(C)Cn1cnc2c(S)nc(F)nc21 (stereo not drawn) the IC50 was 226 µM.
For CC(=O)OC(C)Cn1cnc2c(N)nc(I)nc21 (stereo not drawn), the IC50 was 421 µM.
Work on CC(O)Cn1cnc2c(N)nc(I)nc21 (stereo not drawn) yielded an IC50 of 490 µM.
In the case of Nc1nc(I)nc2c1ncn2COCCO, the IC50 is reported as > 500 µM.
With CC(=O)OC(C)Cn1cnc2c(Cl)nc(N)nc21 (stereo not drawn) the IC50 was > 500 µM.

System: FM3A
Experiment: Inhibitory concentration required to inhibit mammary carcinoma (FM3A) cell line by 50%
Format: functional, cell-based
Conditions: Mus musculus
In the case of CC(=O)OC(C)Cn1cnc2c(Cl)nc(I)nc21 (stereo not drawn), the IC50 is reported as 47 µM.
With CC(O)Cn1cnc2c(Cl)nc(I)nc21 (stereo not drawn) the IC50 was 479 µM.
With OCCOCn1cnc2c(S)nc(F)nc21 the IC50 was 155 µM.
For CC(=O)OC(C)Cn1cnc2c(S)nc(F)nc21 (stereo not drawn), the IC50 was 368 µM.
Compound CC(=O)OC(C)Cn1cnc2c(N)nc(I)nc21 (stereo not drawn) has an IC50 of 462 µM.
In the case of CC(O)Cn1cnc2c(N)nc(I)nc21 (stereo not drawn), the IC50 is reported as 452 µM.
With Nc1nc(I)nc2c1ncn2COCCO the IC50 was > 500 µM.
For CC(=O)OC(C)Cn1cnc2c(Cl)nc(N)nc21 (stereo not drawn), the IC50 was > 500 µM.

System: SW-620
Experiment: Inhibitory concentration required to inhibit human colon carcinoma (SW620) cells by 50%
Format: functional, cell-based
Conditions: not given
Procedure, shortened: (§2)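 Cells grown as monolayers in D-MEM or RPMI 1640 with 10% FBS at 37 °C, 5% CO2, plated at 5 × 10⁴/mL. Viable cells by MTT absorbance at 570 nm. IC50 from manual graphical fit; mean ± SD of four parallel samples in three experiments.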
For CC(=O)OC(C)Cn1cnc2c(Cl)nc(I)nc21 (stereo not drawn), the IC50 was 3.55 µM.
In the case of CC(O)Cn1cnc2c(Cl)nc(I)nc21 (stereo not drawn), the IC50 is reported as > 500 µM.
For OCCOCn1cnc2c(S)nc(F)nc21, the IC50 was > 500 µM.
For CC(=O)OC(C)Cn1cnc2c(S)nc(F)nc21 (stereo not drawn), the IC50 was > 500 µM.
In the case of CC(=O)OC(C)Cn1cnc2c(N)nc(I)nc21 (stereo not drawn), the IC50 is reported as > 500 µM.
For CC(O)Cn1cnc2c(N)nc(I)nc21 (stereo not drawn), the IC50 was > 500 µM.
For Nc1nc(I)nc2c1ncn2COCCO, the IC50 was > 500 µM.
For CC(=O)OC(C)Cn1cnc2c(Cl)nc(N)nc21 (stereo not drawn), the IC50 was > 500 µM.

System: HEp-2
Experiment: Inhibitory concentration required to inhibit laryngeal carcinoma (Hep2) cells by 50%
Format: functional, cell-based
Conditions: Homo sapiens
Procedure, shortened: as §1
CC(=O)OC(C)Cn1cnc2c(Cl)nc(I)nc21 (stereo not drawn) gave an IC50 of 6.31 µM.
In the case of CC(O)Cn1cnc2c(Cl)nc(I)nc21 (stereo not drawn), the IC50 is reported as > 500 µM.
For OCCOCn1cnc2c(S)nc(F)nc21, the IC50 was > 500 µM.
With CC(=O)OC(C)Cn1cnc2c(S)nc(F)nc21 (stereo not drawn) the IC50 was 200 µM.
In the case of CC(=O)OC(C)Cn1cnc2c(N)nc(I)nc21 (stereo not drawn), the IC50 is reported as > 500 µM.
With CC(O)Cn1cnc2c(N)nc(I)nc21 (stereo not drawn) the IC50 was > 500 µM.
In the case of Nc1nc(I)nc2c1ncn2COCCO, the IC50 is reported as > 500 µM.
With CC(=O)OC(C)Cn1cnc2c(Cl)nc(N)nc21 (stereo not drawn) the IC50 was > 500 µM.

System: WI-38
Experiment: Inhibitory concentration required to inhibit diploid fibroblasts (WI38) by 50%
Format: functional, cell-based
Conditions: Homo sapiens
Procedure, shortened: as §2
For CC(=O)OC(C)Cn1cnc2c(Cl)nc(I)nc21 (stereo not drawn), the IC50 was 14.1 µM.
With CC(O)Cn1cnc2c(Cl)nc(I)nc21 (stereo not drawn) the IC50 was > 500 µM.
In the case of OCCOCn1cnc2c(S)nc(F)nc21, the IC50 is reported as > 500 µM.
With CC(=O)OC(C)Cn1cnc2c(S)nc(F)nc21 (stereo not drawn) the IC50 was > 500 µM.
In the case of CC(=O)OC(C)Cn1cnc2c(N)nc(I)nc21 (stereo not drawn), the IC50 is reported as > 500 µM.
For CC(O)Cn1cnc2c(N)nc(I)nc21 (stereo not drawn), the IC50 was > 500 µM.
With Nc1nc(I)nc2c1ncn2COCCO the IC50 was > 500 µM.
For CC(=O)OC(C)Cn1cnc2c(Cl)nc(N)nc21 (stereo not drawn), the IC50 was > 500 µM.

System: not listed separately
Experiment: Inhibitory concentration required to inhibit pancreatic carcinoma (MiaPaCa2) cells by 50%
Format: functional, Homo sapiens
Conditions: not given
Procedure, shortened: as §1
CC(=O)OC(C)Cn1cnc2c(Cl)nc(I)nc21 (stereo not drawn) showed an IC50 of 14.5 µM.
For CC(O)Cn1cnc2c(Cl)nc(I)nc21 (stereo not drawn), the IC50 was > 500 µM.
In the case of OCCOCn1cnc2c(S)nc(F)nc21, the IC50 is reported as > 500 µM.
For CC(=O)OC(C)Cn1cnc2c(S)nc(F)nc21 (stereo not drawn), the IC50 was > 500 µM.
In the case of CC(=O)OC(C)Cn1cnc2c(N)nc(I)nc21 (stereo not drawn), the IC50 is reported as > 500 µM.
With CC(O)Cn1cnc2c(N)nc(I)nc21 (stereo not drawn) the IC50 was > 500 µM.
In the case of Nc1nc(I)nc2c1ncn2COCCO, the IC50 is reported as > 500 µM.
In the case of CC(=O)OC(C)Cn1cnc2c(Cl)nc(N)nc21 (stereo not drawn), the IC50 is reported as > 500 µM.
